Several values for one entry are separate records, joined by “and”; a condition that tells them apart may be missing. Equal values may be shown once.
Test system: HEK-293T
Assay: Multiplex assay against HEK293T;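 on Population Tubulin-Different-Phenotype (%): share of the cells with healthy nuclei that show this phenotype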
Assay type: toxicity, cell-based
Details: human
Outline: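 Values for tubulin, mitochondrial-mass and membrane-permeability phenotypes are per cents of cells with healthy nuclei. These cells were identified by CellPathfinder machine-learning gating of live cells that had been stained at seeding with Hoechst33342, BioTracker Green Microtubule Cytoskeleton Dye, MitoTracker Red and Annexin V Alexa Fluor 680 and imaged on a CQ1 microscope at 37°C and 5% CO2 after compound addition. The gating first set Hoechst high-intensity objects apart from normal cells, then split normal cells into healthy, pyknosed or fragmented nuclei, and pyknosed cells into mitotic or apoptotic.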

[1] = 12 h, 1 µM, compound concentration 1 uM, replicate 1
[2] = 12 h, 1 µM, compound concentration 1 uM, replicate 2
[3] = 12 h, 10 µM, compound concentration 10 uM, replicate 1
[4] = 12 h, 10 µM, compound concentration 10 uM, replicate 2
[5] = 24 h, 1 µM, compound concentration 1 uM, replicate 1
[6] = 24 h, 1 µM, compound concentration 1 uM, replicate 2
[7] = 24 h, 10 µM, compound concentration 10 uM, replicate 1
[8] = 24 h, 10 µM, compound concentration 10 uM, replicate 2
[9] = 48 h, 1 µM, compound concentration 1 uM, replicate 1
[10] = 48 h, 1 µM, compound concentration 1 uM, replicate 2
[11] = 48 h, 10 µM, compound concentration 10 uM, replicate 1
[12] = 48 h, 10 µM, compound concentration 10 uM, replicate 2

SMILES: COc1ccc(NS(=O)(=O)c2sc3ccc(Cl)cc3c2C)cc1N1CCNCC1.Cl
- Population Apoptotic (%) [1]: 40%
- Population Fragmented Nuclei (%) [1]: 17%
- Population Healthy Nuclei (%) [1]: 36%
- Population Hoechst High Intensity Objects (%) [1]: 35%
- Population Membrane Permeable-Phenotype (%) [1]: 5%
- Population Mitochondria Different-Phenotype (%) [1]: 66%
- Population Mitotic Cells (%) [1]: 59%
- Population Normal (%) [1]: 64%
- Population Pyknosed Nuclei (%) [1]: 45%
- Population Tubulin-Different-Phenotype (%) [1]: 32%
- Total Cell Count [1]: 385
- Population Apoptotic (%) [2]: 15%
- Population Fragmented Nuclei (%) [2]: 5%
- Population Healthy Nuclei (%) [2]: 41%
- Population Hoechst High Intensity Objects (%) [2]: 3%
- Population Membrane Permeable-Phenotype (%) [2]: 15%
- Population Mitochondria Different-Phenotype (%) [2]: 25%
- Population Mitotic Cells (%) [2]: 84%
- Population Normal (%) [2]: 96%
- Population Pyknosed Nuclei (%) [2]: 53%
- Population Tubulin-Different-Phenotype (%) [2]: 39%
- Total Cell Count [2]: 233
- Population Apoptotic (%) [3]: 71%
- Population Fragmented Nuclei (%) [3]: 7%
- Population Healthy Nuclei (%) [3]: 33%
- Population Hoechst High Intensity Objects (%) [3]: 12%
- Population Membrane Permeable-Phenotype (%) [3]: 4%
- Population Mitochondria Different-Phenotype (%) [3]: 99%
- Population Mitotic Cells (%) [3]: 28%
- Population Normal (%) [3]: 87%
- Population Pyknosed Nuclei (%) [3]: 59%
- Total Cell Count [3]: 350
- Population Apoptotic (%) [4]: 57%
- Population Fragmented Nuclei (%) [4]: 3%
- Population Healthy Nuclei (%) [4]: 16%
- Population Hoechst High Intensity Objects (%) [4]: 4%
- Population Membrane Permeable-Phenotype (%) [4]: 6%
- Population Mitochondria Different-Phenotype (%) [4]: 86%
- Population Mitotic Cells (%) [4]: 42%
- Population Normal (%) [4]: 95%
- Population Pyknosed Nuclei (%) [4]: 79%
- Population Tubulin-Different-Phenotype (%) [4]: 96%
- Total Cell Count [4]: 186
- Population Apoptotic (%) [5]: 46%
- Population Fragmented Nuclei (%) [5]: 21%
- Population Healthy Nuclei (%) [5]: 40%
- Population Hoechst High Intensity Objects (%) [5]: 39%
- Population Membrane Permeable-Phenotype (%) [5]: 2%
- Population Mitochondria Different-Phenotype (%) [5]: 61%
- Population Mitotic Cells (%) [5]: 53%
- Population Normal (%) [5]: 60%
- Population Pyknosed Nuclei (%) [5]: 38%
- Population Tubulin-Different-Phenotype (%) [5]: 43%
- Total Cell Count [5]: 399
- Population Apoptotic (%) [6]: 22%
- Population Fragmented Nuclei (%) [6]: 4%
- Population Healthy Nuclei (%) [6]: 58%
- Population Hoechst High Intensity Objects (%) [6]: 2%
- Population Membrane Permeable-Phenotype (%) [6]: 4%
- Population Mitochondria Different-Phenotype (%) [6]: 36%
- Population Mitotic Cells (%) [6]: 77%
- Population Normal (%) [6]: 97%
- Population Pyknosed Nuclei (%) [6]: 36%
- Population Tubulin-Different-Phenotype (%) [6]: 54%
- Total Cell Count [6]: 278
- Population Apoptotic (%) [7]: 74%
- Population Fragmented Nuclei (%) [7]: 10%
- Population Healthy Nuclei (%) [7]: 34%
- Population Hoechst High Intensity Objects (%) [7]: 21%
- Population Membrane Permeable-Phenotype (%) [7]: 4%
- Population Mitochondria Different-Phenotype (%) [7]: 98%
- Population Mitotic Cells (%) [7]: 25%
- Population Normal (%) [7]: 78%
- Population Pyknosed Nuclei (%) [7]: 54%
- Population Tubulin-Different-Phenotype (%) [7]: 97%
- Total Cell Count [7]: 356
- Population Apoptotic (%) [8]: 90%
- Population Fragmented Nuclei (%) [8]: 4%
- Population Healthy Nuclei (%) [8]: 25%
- Population Hoechst High Intensity Objects (%) [8]: 8%
- Population Membrane Permeable-Phenotype (%) [8]: 2%
- Population Mitochondria Different-Phenotype (%) [8]: 97%
- Population Mitotic Cells (%) [8]: 9%
- Population Normal (%) [8]: 91%
- Population Pyknosed Nuclei (%) [8]: 70%
- Total Cell Count [8]: 187
- Population Apoptotic (%) [9]: 47%
- Population Fragmented Nuclei (%) [9]: 23%
- Population Healthy Nuclei (%) [9]: 51%
- Population Hoechst High Intensity Objects (%) [9]: 29%
- Population Membrane Permeable-Phenotype (%) [9]: 1%
- Population Mitochondria Different-Phenotype (%) [9]: 37%
- Population Mitotic Cells (%) [9]: 52%
- Population Normal (%) [9]: 70%
- Population Pyknosed Nuclei (%) [9]: 25%
- Population Tubulin-Different-Phenotype (%) [9]: 32%
- Total Cell Count [9]: 493
- Population Apoptotic (%) [10]: 15%
- Population Fragmented Nuclei (%) [10]: 4%
- Population Healthy Nuclei (%) [10]: 81%
- Population Hoechst High Intensity Objects (%) [10]: 4%
- Population Membrane Permeable-Phenotype (%) [10]: 3%
- Population Mitochondria Different-Phenotype (%) [10]: 9%
- Population Mitotic Cells (%) [10]: 84%
- Population Normal (%) [10]: 95%
- Population Pyknosed Nuclei (%) [10]: 14%
- Population Tubulin-Different-Phenotype (%) [10]: 41%
- Total Cell Count [10]: 485
- Population Fragmented Nuclei (%) [11]: 13%
- Population Healthy Nuclei (%) [11]: 39%
- Population Hoechst High Intensity Objects (%) [11]: 26%
- Population Membrane Permeable-Phenotype (%) [11]: 0%
- Population Mitochondria Different-Phenotype (%) [11]: 100%
- Population Normal (%) [11]: 73%
- Population Pyknosed Nuclei (%) [11]: 47%
- Population Tubulin-Different-Phenotype (%) [11]: 95%
- Total Cell Count [11]: 367
- Population Apoptotic (%) [12]: 77%
- Population Fragmented Nuclei (%) [12]: 4%
- Population Healthy Nuclei (%) [12]: 28%
- Population Hoechst High Intensity Objects (%) [12]: 15%
- Population Membrane Permeable-Phenotype (%) [12]: 6%
- Population Mitochondria Different-Phenotype (%) [12]: 95%
- Population Mitotic Cells (%) [12]: 22%
- Population Normal (%) [12]: 84%
- Population Pyknosed Nuclei (%) [12]: 67%
- Population Tubulin-Different-Phenotype (%) [12]: 91%
- Total Cell Count [12]: 188

SMILES: COc1cc(N2CCC(N(C)C)CC2)ccc1Nc1ncc(Cl)c(Nc2ccccc2P(C)(C)=O)n1
- Population Apoptotic (%) [1]: 16%
- Population Fragmented Nuclei (%) [1]: 19%
- Population Healthy Nuclei (%) [1]: 61%
- Population Hoechst High Intensity Objects (%) [1]: 14%
- Population Membrane Permeable-Phenotype (%) [1]: 1%
- Population Mitochondria Different-Phenotype (%) [1]: 9%
- Population Mitotic Cells (%) [1]: 83%
- Population Normal (%) [1]: 85%
- Population Pyknosed Nuclei (%) [1]: 18%
- Population Tubulin-Different-Phenotype (%) [1]: 7%
- Total Cell Count [1]: 684
- Population Apoptotic (%) [2]: 14%
- Population Fragmented Nuclei (%) [2]: 8%
- Population Healthy Nuclei (%) [2]: 84%
- Population Hoechst High Intensity Objects (%) [2]: 5%
- Population Mitochondria Different-Phenotype (%) [2]: 19%
- Population Mitotic Cells (%) [2]: 85%
- Population Normal (%) [2]: 94%
- Population Pyknosed Nuclei (%) [2]: 6%
- Population Tubulin-Different-Phenotype (%) [2]: 21%
- Total Cell Count [2]: 1309
- Population Fragmented Nuclei (%) [3]: 10% and 13%
- Population Healthy Nuclei (%) [3]: 23% and 51%
- Population Hoechst High Intensity Objects (%) [3]: 21% and 20%
- Population Membrane Permeable-Phenotype (%) [3]: 0% and 6%
- Population Mitotic Cells (%) [3]: 29% and 78%
- Population Normal (%) [3]: 78% and 79%
- Population Pyknosed Nuclei (%) [3]: 66% and 35%
- Population Tubulin-Different-Phenotype (%) [3]: 97% and 54%
- Total Cell Count [3]: 211 and 606
- Population Fragmented Nuclei (%) [4]: 3%
- Population Hoechst High Intensity Objects (%) [4]: 12% and 9%
- Population Membrane Permeable-Phenotype (%) [4]: 3%
- Population Mitochondria Different-Phenotype (%) [4]: 86% and 54%
- Population Mitotic Cells (%) [4]: 41% and 87%
- Population Normal (%) [4]: 87% and 90%
- Population Tubulin-Different-Phenotype (%) [4]: 100% and 85%
- Population Apoptotic (%) [5]: 14%
- Population Fragmented Nuclei (%) [5]: 17%
- Population Healthy Nuclei (%) [5]: 69%
- Population Hoechst High Intensity Objects (%) [5]: 9%
- Population Membrane Permeable-Phenotype (%) [5]: 5%
- Population Mitochondria Different-Phenotype (%) [5]: 8%
- Population Mitotic Cells (%) [5]: 85%
- Population Normal (%) [5]: 90%
- Population Pyknosed Nuclei (%) [5]: 12%
- Population Tubulin-Different-Phenotype (%) [5]: 14%
- Total Cell Count [5]: 667
- Population Apoptotic (%) [6]: 12%
- Population Fragmented Nuclei (%) [6]: 20%
- Population Healthy Nuclei (%) [6]: 77%
- Population Hoechst High Intensity Objects (%) [6]: 4%
- Population Membrane Permeable-Phenotype (%) [6]: 3%
- Population Mitochondria Different-Phenotype (%) [6]: 4%
- Population Mitotic Cells (%) [6]: 87%
- Population Normal (%) [6]: 95%
- Population Pyknosed Nuclei (%) [6]: 2%
- Population Tubulin-Different-Phenotype (%) [6]: 19%
- Total Cell Count [6]: 2108
- Population Apoptotic (%) [7]: 74% and 37%
- Population Fragmented Nuclei (%) [7]: 12% and 14%
- Population Healthy Nuclei (%) [7]: 31% and 55%
- Population Hoechst High Intensity Objects (%) [7]: 24% and 22%
- Population Membrane Permeable-Phenotype (%) [7]: 1% and 7%
- Population Mitochondria Different-Phenotype (%) [7]: 98% and 51%
- Population Mitotic Cells (%) [7]: 25% and 62%
- Population Normal (%) [7]: 75% and 77%
- Population Pyknosed Nuclei (%) [7]: 55% and 30%
- Population Tubulin-Different-Phenotype (%) [7]: 98% and 73%
- Total Cell Count [7]: 229 and 561
- Population Fragmented Nuclei (%) [8]: 7% and 5%
- Population Hoechst High Intensity Objects (%) [8]: 19% and 9%
- Population Membrane Permeable-Phenotype (%) [8]: 0% and 10%
- Population Mitochondria Different-Phenotype (%) [8]: 95% and 60%
- Population Normal (%) [8]: 80% and 90%
- Population Tubulin-Different-Phenotype (%) [8]: 95% and 93%
- Population Apoptotic (%) [11]: 77%
- Population Fragmented Nuclei (%) [11]: 18%
- Population Healthy Nuclei (%) [11]: 34%
- Population Hoechst High Intensity Objects (%) [11]: 23%
- Population Membrane Permeable-Phenotype (%) [11]: 0%
- Population Mitochondria Different-Phenotype (%) [11]: 100%
- Population Mitotic Cells (%) [11]: 22%
- Population Normal (%) [11]: 76%
- Population Pyknosed Nuclei (%) [11]: 47%
- Population Tubulin-Different-Phenotype (%) [11]: 100%
- Total Cell Count [11]: 239
- Population Apoptotic (%) [12]: 91%
- Population Fragmented Nuclei (%) [12]: 8%
- Population Healthy Nuclei (%) [12]: 17%
- Population Hoechst High Intensity Objects (%) [12]: 17%
- Population Mitochondria Different-Phenotype (%) [12]: 90%
- Population Mitotic Cells (%) [12]: 8%
- Population Normal (%) [12]: 82%
- Population Pyknosed Nuclei (%) [12]: 74%
- Population Tubulin-Different-Phenotype (%) [12]: 85%
- Total Cell Count [12]: 147
